The results in this text go back to paper PMC10762718 (RSC Advances, 2024).

Common to all, as to format: cell-based
Data set [1] deals with MDA-MB-231 (human breast cancer) cells. Kind of data set: MTT cell viability assay, MDA-MB-231. The conditions noted are these: for inhibition at 25 µM: MDA-MB-231; for viability at 10 µM / viability at 25 µM / viability at 50 µM: MDA-MB-231, 72 h, read-out: Cell viability (%) ±SD. An outline of the steps: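 MDA-MB-231 cells were grown as a monolayer in DMEM with 10% heat-inactivated FBS and 1% penicillin-streptomycin at 37 °C in humidified CO2, subcultured every third day with trypsin-EDTA, and used before passage 8. Cells were exposed 72 h to 10, 25 and 50 μM. Medium was removed, MTT added for 3 h at 37 °C, formazan dissolved in DMSO and read at 595 nm. Viability is relative to untreated control, triplicates, ±SD. IC50 comes from the viability-versus-concentration plot.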

Another data set relates to MDA-MB-453 cells. Kind of data set: MTT cell viability assay, MDA-MB-453. The conditions noted are these: for viability at 1 µM / viability at 10 µM / viability at 25 µM: Homo sapiens, MDA-MB-453, read-out: Cell viability (%) ±SD; for IC50 against MDA-MB-453 cells: tested at 1, 10 and 25 μM. An outline of the steps:
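MDA-MB-453 (HER2-positive) cells were exposed to test compound at 1, 10 and 25 μM for 72 h. After medium removal, MTT was added for 3 h at 37 °C in CO2. Formazan was dissolved in DMSO and absorbance read at 595 nm. Percent viable cells are relative to untreated control cells.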

Data set [2] deals with MCF-7 breast cancer cells. In words: MTT cell viability assay, MCF-7. The conditions noted are these: Homo sapiens; for inhibition at 25 µM: MCF7; for IC50: MCF7, 72 h, read-out: IC50 against MCF-7 breast cancer cells line; for viability at 1 µM / viability at 10 µM / viability at 25 µM: MCF7, read-out: Cell viability (%) ±SD. Summed up:
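After medium removal, MTT was added for 3 h at 37 °C in CO2, formazan dissolved in DMSO and absorbance read at 595 nm. Viability is relative to untreated cells, triplicates, n = 3, ±SD. IC50 comes from plotting percent viability against concentration.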

The test system of data set [3] is normal mammary epithelial MCF-10A cells. Kind of data set: MTT cell viability assay, normal MCF-10A cells. The conditions noted are these: tested at 25, 50 and 100 μM. Summed up:
(§1)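 Normal mammary epithelial MCF-10A cells were exposed to test compound at 25, 50 and 100 μM for 72 h. Cells were then given MTT after medium removal, 3 h at 37 °C in CO2. Formazan was dissolved in DMSO and absorbance read at 595 nm. Viability is expressed as percent of untreated control cells.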

Data set [4] in a line: MTT cell viability assay, normal MCF-10A cells. Particulars: human, MCF-10A normal mammary epithelial cells. An outline of the steps: as §1

For the compound `CC(=O)OC[C@@H]1O[C@H](n2cc(Cn3ccc4nc(-c5ccc(Br)cc5)cc(=O)n43)nn2)[C@@H](OC(C)=O)[C@H](OC(C)=O)[C@@H]1OC(C)=O` (stereo in doubt) [Compound 33, (2S,3R,4R,5S,6S)-2-(Acetoxymethyl)-6-(4-((5-(4-bromophenyl)-7-oxopyrazolo[1,5-a]pyrimidin-1(7H)-yl)methyl)-1H-1,2,3-triazol-1-yl)tetrahydro-2H-pyran-3,4,5-triyl triacetate], in data set [1], the inhibition at 25 µM was approximately 50%, the viability at 10 µM came to 66.7 ± 8.23%, the viability at 25 µM is 63.3 ± 6.32% and the viability at 50 µM was 47 ± 4.91%. For the same compound, in the data set on MDA-MB-453 cells, the viability at 1 µM came to 88.8 ± 5.2%, the viability at 10 µM was found to be 78.3 ± 4.7%, the viability at 25 µM worked out at 67.6 ± 5.3% and the “IC50 against MDA-MB-453 cells” value is on record as “did not reach up to IC50 value”. In data set [2], the inhibition at 25 µM was approximately 50%, the half-inhibitory concentration (IC50) came to 7.32 µM, the viability at 1 µM was determined as 67 ± 4.7% and the viability at 10 µM came out at 35 ± 2.5%. Besides, the viability at 25 µM in data set [2] turned out to be 25 ± 2.9%. Moreover, the “growth inhibitory activity against normal breast epithelial cell (MCF-10A)” value (“growth inhibitory activity” below) in data set [3] was “none of these compounds did have any growth inhibitory activity”. In data set [4], the viability at 72 h, 25 µM is 99.6 ± 2.2%; the viability at 72 h, 50 µM amounted to 87.6 ± 1.7%; the viability at 72 h, 100 µM worked out at 81.4 ± 2.6%.
Regarding `CC(=O)OC[C@@H]1O[C@H](n2cc(Cn3ccc4nc(-c5ccc(C(F)(F)F)cc5)cc(=O)n43)nn2)[C@@H](OC(C)=O)[C@H](OC(C)=O)[C@@H]1OC(C)=O` (stereo in doubt) [Compound 36, (2S,3R,4R,5S,6S)-2-(Acetoxymethyl)-6-(4-((7-oxo-5-(4-(trifluoromethyl)phenyl)pyrazolo[1,5-a]pyrimidin-1(7H)-yl)methyl)-1H-1,2,3-triazol-1-yl)tetrahydro-2H-pyran-3,4,5-triyl triacetate], in data set [1], the inhibition at 25 µM is approximately 50%, the viability at 10 µM was found to be 70.4 ± 5.36%, the viability at 25 µM amounted to 46.1 ± 3.32% and the viability at 50 µM stood at 41.2 ± 1.26%. Further, in the data set with MDA-MB-453 cells, the viability at 1 µM was 91.5 ± 4.6%, the viability at 10 µM is 82.9 ± 1.2%, the viability at 25 µM amounted to 63.8 ± 1.7% and the “IC50 against MDA-MB-453 cells” value is “did not reach up to IC50 value”. Further, in data set [2], the inhibition at 25 µM was approximately 50%, the half-maximal inhibitory concentration (IC50) stood at 4.93 µM, the viability at 1 µM is 52.3 ± 3.1% and the viability at 10 µM is 32.4 ± 0.9%. Moreover, the viability at 25 µM in data set [2] was 28.1 ± 4.4%. Moreover, the “growth inhibitory activity” value in data set [3] is recorded as “none of these compounds did have any growth inhibitory activity”. In data set [4], the viability at 72 h, 25 µM is 88.6 ± 1.5%; the viability at 72 h, 50 µM turned out to be 86.1 ± 2.8%; the viability at 72 h, 100 µM was found to be 84.2 ± 3%.
Regarding `COc1ccc(-c2cc(=O)n3c(ccn3Cc3cn([C@H]4O[C@H](COC(C)=O)[C@@H](OC(C)=O)[C@H](OC(C)=O)[C@@H]4OC(C)=O)nn3)n2)cc1` [Compound 41, (2R,3R,4S,5S,6S)-2-(Acetoxymethyl)-6-(4-((5-(4-methoxyphenyl)-7-oxopyrazolo[1,5-a]pyrimidin-1(7H)-yl)methyl)-1H-1,2,3-triazol-1-yl)tetrahydro-2H-pyran-3,4,5-triyl triacetate], in data set [1], the inhibition at 25 µM was approximately 50%, the viability at 10 µM is 66.7 ± 8.21%, the viability at 25 µM turned out to be 54.3 ± 6.12% and the viability at 50 µM was 44.2 ± 4.11%. In addition, in the data set on MDA-MB-453 cells, the viability at 1 µM was 96.4 ± 4.8%, the viability at 10 µM amounted to 77.4 ± 5.4%, the viability at 25 µM came to 95.1 ± 35.7% and the “IC50 against MDA-MB-453 cells” value is given as “did not reach up to IC50 value”. Moreover, in data set [2], the inhibition at 25 µM was approximately 50%, the half-maximal inhibitory concentration (IC50) came out at 21.8 µM, the viability at 1 µM was 72.8 ± 4.2% and the viability at 10 µM worked out at 58.2 ± 3.8%. Also, the viability at 25 µM in data set [2] amounted to 48.1 ± 3.5%. Moreover, in data set [3], the “growth inhibitory activity” value is “none of these compounds did have any growth inhibitory activity”. In data set [4], this compound yielded a viability at 72 h, 25 µM of 89.8 ± 2.8%; a viability at 72 h, 50 µM of 84.2 ± 5.8%; a viability at 72 h, 100 µM of 83 ± 1.5%.
